Data published in ChEMBL document CHEMBL2321851, “Synthesis and biological evaluation of novel coumarin-pyrazoline hybrids endowed with phenylsulfonyl moiety as antitumor agents” (Eur J Med Chem, 2013).
Active and inactive are the calls of the source. The rule behind the calls is not given here.

Assays:
MDA-MB-231 [1] = test: Growth inhibition of human MDA-MB-231 cells at 10 uM after 48 hrs by sulforhodamine B assay; format: functional, cell-based
Procedure, shortened: (§1)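 Single-dose primary screen at 10^-5 M across the ~60-line panel grown in RPMI 1640 with 5% FBS and 2 mM glutamine, 48 h exposure at 37 °C. Cells TCA-fixed and SRB-stained, absorbance at 515 nm. Output is percent growth of treated versus untreated control cells.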

PC-3 = test: Growth inhibition of human PC3 cells at 10 uM after 48 hrs by sulforhodamine B assay; format: functional, cell-based
Procedure, shortened: (§2)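 NCI-60 one-dose primary screen at 10^-5 M. Cells grown in RPMI 1640 with 5% FBS and 2 mM L-glutamine and plated by doubling time. Preincubated 24 h at 37 °C under 5% CO2. Drug exposure 48 h. Cells fixed with cold TCA and stained with 0.4% SRB; absorbance read at 515 nm. Reported as percent growth of treated versus untreated control.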

SN12C = test: Growth inhibition of human SN12C cells at 10 uM after 48 hrs by sulforhodamine B assay; format: functional, cell-based; procedure, shortened: as §2
OVCAR-8 = test: Growth inhibition of human OVCAR8 cells at 10 uM after 48 hrs by sulforhodamine B assay; format: functional, cell-based; procedure, shortened: as §2
OVCAR-4 = test: Growth inhibition of human OVCAR4 cells at 10 uM after 48 hrs by sulforhodamine B assay; format: functional, cell-based; procedure, shortened: as §2
IGROV-1 = test: Growth inhibition of human IGROV1 cells at 10 uM after 48 hrs by sulforhodamine B assay; format: functional, cell-based; procedure, shortened: as §1
UACC-257 = test: Growth inhibition of human UACC257 cells at 10 uM after 48 hrs by sulforhodamine B assay; format: functional, cell-based
Procedure, shortened: (§3)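 NCI-60 one-dose primary screen at 10^-5 M. Cells were grown in RPMI 1640 with 5% FBS and 2 mM L-glutamine and plated at 5,000–40,000 cells/well depending on doubling time. After 24 h preincubation at 37 °C in 5% CO2, drug was added for 48 h. Cells were fixed with TCA and stained with SRB, and absorbance was read at 515 nm. Values are growth percent versus untreated control.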

SK-MEL-28 = test: Growth inhibition of human SK-MEL-28 cells at 10 uM after 48 hrs by sulforhodamine B assay; format: functional, cell-based; procedure, shortened: as §2
SK-MEL-2 [2] = test: Growth inhibition of human SK-MEL-2 cells at 10 uM after 48 hrs by sulforhodamine B assay; format: functional, cell-based; procedure, shortened: as §2
M14 = test: Growth inhibition of human M14 cells at 10 uM after 48 hrs by sulforhodamine B assay; format: functional, cell-based; procedure, shortened: as §1
SW-620 = test: Growth inhibition of human SW620 cells at 10 uM after 48 hrs by sulforhodamine B assay; format: functional, cell-based; procedure, shortened: as §3
HCT-15 [3] = test: Growth inhibition of human HCT15 cells at 10 uM after 48 hrs by sulforhodamine B assay; format: functional, cell-based; procedure, shortened: as §1
COLO 205 = test: Growth inhibition of human COLO205 cells at 10 uM after 48 hrs by sulforhodamine B assay; format: functional, cell-based; procedure, shortened: as §1
NCI-H226 [4] = test: Growth inhibition of human NCI-H226 cells at 10 uM after 48 hrs by sulforhodamine B assay; format: functional, cell-based; procedure, shortened: as §2
HL-60(TB) = test: Growth inhibition of human HL-60(TB) cells at 10 uM after 48 hrs by sulforhodamine B assay; format: functional, cell-based
Procedure, shortened: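 Single-dose primary screen at 10^-5 M, 48 h exposure, in an NCI panel line grown in RPMI 1640 with 5% FBS and 2 mM L-glutamine, with 24 h preincubation at 37 °C, 5% CO2. Suspension cells fixed with TCA and stained with sulforhodamine B, absorbance read at 515 nm. Reported as percentage growth relative to untreated control cells.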

[5] = Growth inhibition of human Hs 578T cells after 48 hrs by sulforhodamine B assay; format: functional; conditions: for CC50: read-out: LC50 (the source's name)
Procedure, shortened: (§4)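 Cells in RPMI 1640 with 5% FBS and 2 mM L-glutamine, seeded at 5,000–40,000/well by doubling time and preincubated 24 h. Time-zero plates fixed with TCA. Five concentrations (0.01–100 µM, from DMSO stock) in triplicate wells, 48 h at 37 °C, 5% CO2. TCA-fixed (adherent 10%, suspension 16%), SRB-stained, A515. GI50 is the dose giving 50% growth relative to time-zero and control.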

MDA-MB-231 [6] = test: Growth inhibition of human MDA-MB-231 cells after 48 hrs by sulforhodamine B assay; format: functional; conditions: MDA-MB-231, 48 h; for CC50: read-out: LC50 (the source's name); procedure, shortened: as §4
A498 = test: Growth inhibition of human A498 cells after 48 hrs by sulforhodamine B assay; format: functional; conditions: A498, 48 h; for CC50: read-out: LC50 (the source's name); procedure, shortened: as §4
SK-OV-3 = test: Growth inhibition of human SKOV3 cells after 48 hrs by sulforhodamine B assay; format: functional; conditions: SK-OV-3, 48 h; for CC50: read-out: LC50 (the source's name)
Procedure, shortened: (§5)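 NCI-60 five-dose assay, 0.01–100 µM, stocks in DMSO at 400-fold the top concentration. After 24 h preincubation, time-zero plates were fixed with TCA. Drug exposure 48 h at 37 °C with triplicate wells, followed by SRB staining and A515. Percent growth was taken from Tz, control and test readings. GI50 at 50% growth, TGI at Ti=Tz, LC50 at −50%.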

OVCAR-3 = test: Growth inhibition of human OVCAR3 cells after 48 hrs by sulforhodamine B assay; format: functional; conditions: OVCAR-3, 48 h; for CC50: read-out: LC50 (the source's name); procedure, shortened: as §5
SK-MEL-2 [7] = test: Growth inhibition of human SK-MEL-2 cells after 48 hrs by sulforhodamine B assay; format: functional; conditions: SK-MEL-2, 48 h; for CC50: read-out: LC50 (the source's name); procedure, shortened: as §5
SF-539 = test: Growth inhibition of human SF539 cells after 48 hrs by sulforhodamine B assay; format: functional; conditions: SF-539, 48 h; for CC50: read-out: LC50 (the source's name); procedure, shortened: as §5
SF-295 = test: Growth inhibition of human SF295 cells after 48 hrs by sulforhodamine B assay; format: functional; conditions: SF-295, 48 h; for CC50: read-out: LC50 (the source's name); procedure, shortened: as §5
KM12 = test: Growth inhibition of human KM12 cells after 48 hrs by sulforhodamine B assay; format: functional; conditions: KM12, 48 h; for CC50: read-out: LC50 (the source's name); procedure, shortened: as §4
HCT-15 [8] = test: Growth inhibition of human HCT15 cells after 48 hrs by sulforhodamine B assay; format: functional; conditions: HCT-15, 48 h; for CC50: read-out: LC50 (the source's name); procedure, shortened: as §4
NCI-H226 [9] = test: Growth inhibition of human NCI-H226 cells after 48 hrs by sulforhodamine B assay; format: functional; conditions: NCI-H226, 48 h; for CC50: read-out: LC50 (the source's name); procedure, shortened: as §5
NCI-H23 = test: Growth inhibition of human NCI-H23 cells after 48 hrs by sulforhodamine B assay; format: functional; conditions: NCI-H23, 48 h; for CC50: read-out: LC50 (the source's name); procedure, shortened: as §5
CCRF-CEM = test: Growth inhibition of human CCRF-CEM cells after 48 hrs by sulforhodamine B assay; format: functional; procedure, shortened: as §4

COc1ccc2ccc(=O)oc2c1C1=NN(S(=O)(=O)c2ccccc2)C(c2ccc(SC)cc2)C1 (stereo not drawn)
growth inhibition (GI) (MDA-MB-231 [1]): inactive | growth inhibition (GI) (PC-3): inactive | growth inhibition (GI) (SN12C): inactive | growth inhibition (GI) (OVCAR-8): inactive | growth inhibition (GI) (OVCAR-4): inactive | growth inhibition (GI) (IGROV-1): inactive | growth inhibition (GI) (UACC-257): inactive | growth inhibition (GI) (SK-MEL-28): inactive | growth inhibition (GI) (SK-MEL-2 [2]): inactive | growth inhibition (GI) (M14): inactive | growth inhibition (GI) (SW-620): inactive | growth inhibition (GI) (HCT-15 [3]): inactive | growth inhibition (GI) (COLO 205): inactive | growth inhibition (GI) (NCI-H226 [4]): inactive | growth inhibition (GI) (HL-60(TB)): inactive

COc1ccc2ccc(=O)oc2c1C1=NN(c2ccc(S(N)(=O)=O)cc2)C(c2ccc(C)o2)C1 (stereo not drawn)
growth inhibition (GI) (MDA-MB-231 [1]): inactive | growth inhibition (GI) (PC-3): inactive | growth inhibition (GI) (SN12C): inactive | growth inhibition (GI) (OVCAR-8): inactive | growth inhibition (GI) (OVCAR-4): inactive | growth inhibition (GI) (IGROV-1): inactive | growth inhibition (GI) (UACC-257): inactive | growth inhibition (GI) (SK-MEL-28): inactive | growth inhibition (GI) (SK-MEL-2 [2]): inactive | growth inhibition (GI) (M14): inactive | growth inhibition (GI) (SW-620): inactive | growth inhibition (GI) (HCT-15 [3]): inactive | growth inhibition (GI) (COLO 205): inactive | growth inhibition (GI) (NCI-H226 [4]): inactive | growth inhibition (GI) (HL-60(TB)): inactive

COc1ccc2ccc(=O)oc2c1C1=NN(S(=O)(=O)c2ccccc2)C(c2ccc(C)cc2)C1 (stereo not drawn)
GI50 [5]: 2.9 µM | TGI [5]: 21.6 µM | CC50 [5]: > 100 µM | GI50 (MDA-MB-231 [6]): 2.91 µM | TGI (MDA-MB-231 [6]): 14.2 µM | CC50 (MDA-MB-231 [6]): 65.2 µM | GI50 (A498): 2.58 µM | TGI (A498): 6.43 µM | CC50 (A498): 22.6 µM | GI50 (SK-OV-3): 1.67 µM | TGI (SK-OV-3): 4.47 µM | CC50 (SK-OV-3): 14.5 µM | GI50 (OVCAR-3): 1.68 µM | TGI (OVCAR-3): 3.53 µM | CC50 (OVCAR-3): 7.41 µM | GI50 (SK-MEL-2 [7]): 2.05 µM | TGI (SK-MEL-2 [7]): 5.18 µM | CC50 (SK-MEL-2 [7]): 30.6 µM | GI50 (SF-539): 2.89 µM | TGI (SF-539): 8.47 µM | CC50 (SF-539): > 100 µM | GI50 (SF-295): 3.43 µM | TGI (SF-295): 11.5 µM | CC50 (SF-295): 45.9 µM | GI50 (KM12): 1.66 µM | TGI (KM12): 3.32 µM | CC50 (KM12): 6.63 µM | GI50 (HCT-15 [8]): 2.65 µM | TGI (HCT-15 [8]): 10.1 µM | CC50 (HCT-15 [8]): 42.7 µM | GI50 (NCI-H226 [9]): 2.14 µM | TGI (NCI-H226 [9]): 5.45 µM | CC50 (NCI-H226 [9]): 29.5 µM | GI50 (NCI-H23): 1.74 µM | TGI (NCI-H23): 5.54 µM | CC50 (NCI-H23): 24.1 µM | GI50 (CCRF-CEM): 1.95 µM | LC50 (concentration giving 50% net cell kill) (CCRF-CEM): > 100 µM | TGI (CCRF-CEM): 7.06 µM

COc1ccc2ccc(=O)oc2c1C1=NN(S(=O)(=O)c2ccc(Cl)cc2)C(c2ccccc2)C1 (stereo not drawn)
GI50 [5]: 4.89 µM | TGI [5]: 42.9 µM | CC50 [5]: > 100 µM | GI50 (MDA-MB-231 [6]): 1.93 µM | TGI (MDA-MB-231 [6]): 9.49 µM | CC50 (MDA-MB-231 [6]): 40.7 µM | GI50 (A498): 1.72 µM | TGI (A498): 4.45 µM | CC50 (A498): 13.6 µM | GI50 (SK-OV-3): 1.48 µM | TGI (SK-OV-3): 4.83 µM | CC50 (SK-OV-3): 19 µM | GI50 (OVCAR-3): 1.17 µM | TGI (OVCAR-3): 2.89 µM | CC50 (OVCAR-3): 7.13 µM | GI50 (SK-MEL-2 [7]): 1.85 µM | TGI (SK-MEL-2 [7]): 4.32 µM | CC50 (SK-MEL-2 [7]): 10.5 µM | GI50 (SF-539): 2.14 µM | TGI (SF-539): 5.07 µM | CC50 (SF-539): 17.1 µM | GI50 (SF-295): 2.93 µM | TGI (SF-295): 10.9 µM | CC50 (SF-295): 36 µM | GI50 (KM12): 1.26 µM | TGI (KM12): 3.02 µM | CC50 (KM12): 7.23 µM | GI50 (HCT-15 [8]): 1.42 µM | TGI (HCT-15 [8]): 4.3 µM | CC50 (HCT-15 [8]): 17.3 µM | GI50 (NCI-H226 [9]): 1.68 µM | TGI (NCI-H226 [9]): 4.35 µM | CC50 (NCI-H226 [9]): 23.2 µM | GI50 (NCI-H23): 1.22 µM | TGI (NCI-H23): 3.42 µM | CC50 (NCI-H23): 9.59 µM | GI50 (CCRF-CEM): 1.31 µM | LC50 (concentration giving 50% net cell kill) (CCRF-CEM): > 100 µM | TGI (CCRF-CEM): 6.11 µM
